Activity calls are given as the source filed them. The rule behind the calls is not given here.
Key:
[1] = biological target: T1, Protein cereblon/SWI/SNF-related matrix-associated actin-dependent regulator of chromatin subfamily A member 2 (Homo sapiens, UniProt P51531+Q96SW2); experiment: PROTAC activity at CRBN/SMARCA2 in human NCI-H1792 cells harboring wild type SMARCA4 assessed as induction of SMARCA2 degradation incubated for 24 hrs by immunoblot analysis; assay type: cell-based
Method in brief: (§1)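 H1792 (SMARCA4-WT) cells in RPMI with 10% FBS were treated with 1 nM–10 μM for 24 or 48 h. Cells were lysed in RIPA and immunoblotted for SMARCA2, SMARCA4 and β-actin. Bands were quantified and normalised to β-actin, with DMSO set at 100%. DC50 and Dmax were derived by nonlinear regression. n = 3 biological replicates.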
Target sequence in this assay (P51531 whole entry): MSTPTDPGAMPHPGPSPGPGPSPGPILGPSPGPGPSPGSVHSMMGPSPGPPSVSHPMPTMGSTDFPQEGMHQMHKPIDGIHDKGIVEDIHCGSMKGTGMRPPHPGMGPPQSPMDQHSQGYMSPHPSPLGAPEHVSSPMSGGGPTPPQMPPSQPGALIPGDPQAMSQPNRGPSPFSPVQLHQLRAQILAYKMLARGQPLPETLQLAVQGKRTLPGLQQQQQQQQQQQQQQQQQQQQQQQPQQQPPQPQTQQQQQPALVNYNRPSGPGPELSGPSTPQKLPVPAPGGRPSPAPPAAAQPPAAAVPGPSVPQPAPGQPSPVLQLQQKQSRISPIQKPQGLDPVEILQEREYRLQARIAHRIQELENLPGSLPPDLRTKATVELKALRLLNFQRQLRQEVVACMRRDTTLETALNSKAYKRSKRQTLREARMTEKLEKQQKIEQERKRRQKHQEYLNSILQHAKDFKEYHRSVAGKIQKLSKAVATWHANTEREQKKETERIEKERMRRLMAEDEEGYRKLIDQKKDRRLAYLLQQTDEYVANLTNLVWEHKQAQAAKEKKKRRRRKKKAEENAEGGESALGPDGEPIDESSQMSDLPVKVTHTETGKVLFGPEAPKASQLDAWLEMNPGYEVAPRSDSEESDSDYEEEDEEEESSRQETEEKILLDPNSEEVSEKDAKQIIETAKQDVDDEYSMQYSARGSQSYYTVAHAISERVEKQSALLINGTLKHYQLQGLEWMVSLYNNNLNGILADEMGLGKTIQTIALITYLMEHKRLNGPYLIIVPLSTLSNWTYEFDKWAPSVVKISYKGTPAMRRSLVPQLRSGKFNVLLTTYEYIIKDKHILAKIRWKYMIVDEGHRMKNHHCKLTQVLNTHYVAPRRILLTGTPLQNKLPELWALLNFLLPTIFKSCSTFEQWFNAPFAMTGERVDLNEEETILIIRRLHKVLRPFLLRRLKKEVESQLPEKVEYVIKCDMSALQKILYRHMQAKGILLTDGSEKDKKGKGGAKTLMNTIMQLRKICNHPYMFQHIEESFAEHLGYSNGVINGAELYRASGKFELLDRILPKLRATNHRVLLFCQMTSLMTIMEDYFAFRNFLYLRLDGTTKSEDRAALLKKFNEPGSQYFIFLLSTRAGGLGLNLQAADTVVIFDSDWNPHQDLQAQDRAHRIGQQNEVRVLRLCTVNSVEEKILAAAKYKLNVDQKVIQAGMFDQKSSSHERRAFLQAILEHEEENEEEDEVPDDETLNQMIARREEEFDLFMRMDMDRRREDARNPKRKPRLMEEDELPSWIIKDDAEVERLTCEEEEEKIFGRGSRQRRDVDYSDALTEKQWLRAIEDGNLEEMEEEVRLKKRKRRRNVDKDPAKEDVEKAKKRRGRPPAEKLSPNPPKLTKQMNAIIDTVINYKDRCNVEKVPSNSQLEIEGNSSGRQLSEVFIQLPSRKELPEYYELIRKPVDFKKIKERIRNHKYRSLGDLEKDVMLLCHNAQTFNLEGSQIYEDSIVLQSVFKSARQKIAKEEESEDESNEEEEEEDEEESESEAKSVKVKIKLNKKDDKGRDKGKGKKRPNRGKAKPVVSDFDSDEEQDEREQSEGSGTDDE
Target sequence in this assay (Q96SW2 whole entry): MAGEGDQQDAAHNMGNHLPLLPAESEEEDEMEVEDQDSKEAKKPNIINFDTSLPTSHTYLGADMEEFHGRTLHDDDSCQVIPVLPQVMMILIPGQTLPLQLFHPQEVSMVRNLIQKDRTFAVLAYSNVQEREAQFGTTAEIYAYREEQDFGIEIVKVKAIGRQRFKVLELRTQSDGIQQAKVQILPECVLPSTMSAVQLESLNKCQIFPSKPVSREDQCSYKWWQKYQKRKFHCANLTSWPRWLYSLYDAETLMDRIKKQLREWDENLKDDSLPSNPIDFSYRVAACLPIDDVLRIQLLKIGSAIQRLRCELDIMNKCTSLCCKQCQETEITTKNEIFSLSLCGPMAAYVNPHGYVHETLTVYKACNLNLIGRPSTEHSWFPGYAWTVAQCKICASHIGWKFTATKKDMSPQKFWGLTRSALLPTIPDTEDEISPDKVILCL

[2] = biological target: T1, Protein cereblon/SWI/SNF-related matrix-associated actin-dependent regulator of chromatin subfamily A member 2; experiment: PROTAC activity at CRBN/SMARCA2 in human NCI-H1792 cells harboring wild type SMARCA4 assessed as induction of SMARCA2 degradation incubated for 48 hrs by immunoblot analysis; assay type: cell-based; method in brief: as §1
Target sequence in this assay (P51531 whole entry): as the sequence (P51531 whole entry) above
Target sequence in this assay (Q96SW2 whole entry): as the sequence (Q96SW2 whole entry) above

[3] = biological target: T2, Protein cereblon/SWI/SNF-related matrix-associated actin-dependent regulator of chromatin subfamily A member 4 (Homo sapiens, UniProt P51532+Q96SW2); experiment: PROTAC activity at CRBN/SMARCA4 in human NCI-H1792 cells harboring wild type SMARCA4 assessed as induction of SMARCA4 degradation incubated for 24 hrs by immunoblot analysis; assay type: cell-based; method in brief: as §1
T2 sequence (P51532 whole entry): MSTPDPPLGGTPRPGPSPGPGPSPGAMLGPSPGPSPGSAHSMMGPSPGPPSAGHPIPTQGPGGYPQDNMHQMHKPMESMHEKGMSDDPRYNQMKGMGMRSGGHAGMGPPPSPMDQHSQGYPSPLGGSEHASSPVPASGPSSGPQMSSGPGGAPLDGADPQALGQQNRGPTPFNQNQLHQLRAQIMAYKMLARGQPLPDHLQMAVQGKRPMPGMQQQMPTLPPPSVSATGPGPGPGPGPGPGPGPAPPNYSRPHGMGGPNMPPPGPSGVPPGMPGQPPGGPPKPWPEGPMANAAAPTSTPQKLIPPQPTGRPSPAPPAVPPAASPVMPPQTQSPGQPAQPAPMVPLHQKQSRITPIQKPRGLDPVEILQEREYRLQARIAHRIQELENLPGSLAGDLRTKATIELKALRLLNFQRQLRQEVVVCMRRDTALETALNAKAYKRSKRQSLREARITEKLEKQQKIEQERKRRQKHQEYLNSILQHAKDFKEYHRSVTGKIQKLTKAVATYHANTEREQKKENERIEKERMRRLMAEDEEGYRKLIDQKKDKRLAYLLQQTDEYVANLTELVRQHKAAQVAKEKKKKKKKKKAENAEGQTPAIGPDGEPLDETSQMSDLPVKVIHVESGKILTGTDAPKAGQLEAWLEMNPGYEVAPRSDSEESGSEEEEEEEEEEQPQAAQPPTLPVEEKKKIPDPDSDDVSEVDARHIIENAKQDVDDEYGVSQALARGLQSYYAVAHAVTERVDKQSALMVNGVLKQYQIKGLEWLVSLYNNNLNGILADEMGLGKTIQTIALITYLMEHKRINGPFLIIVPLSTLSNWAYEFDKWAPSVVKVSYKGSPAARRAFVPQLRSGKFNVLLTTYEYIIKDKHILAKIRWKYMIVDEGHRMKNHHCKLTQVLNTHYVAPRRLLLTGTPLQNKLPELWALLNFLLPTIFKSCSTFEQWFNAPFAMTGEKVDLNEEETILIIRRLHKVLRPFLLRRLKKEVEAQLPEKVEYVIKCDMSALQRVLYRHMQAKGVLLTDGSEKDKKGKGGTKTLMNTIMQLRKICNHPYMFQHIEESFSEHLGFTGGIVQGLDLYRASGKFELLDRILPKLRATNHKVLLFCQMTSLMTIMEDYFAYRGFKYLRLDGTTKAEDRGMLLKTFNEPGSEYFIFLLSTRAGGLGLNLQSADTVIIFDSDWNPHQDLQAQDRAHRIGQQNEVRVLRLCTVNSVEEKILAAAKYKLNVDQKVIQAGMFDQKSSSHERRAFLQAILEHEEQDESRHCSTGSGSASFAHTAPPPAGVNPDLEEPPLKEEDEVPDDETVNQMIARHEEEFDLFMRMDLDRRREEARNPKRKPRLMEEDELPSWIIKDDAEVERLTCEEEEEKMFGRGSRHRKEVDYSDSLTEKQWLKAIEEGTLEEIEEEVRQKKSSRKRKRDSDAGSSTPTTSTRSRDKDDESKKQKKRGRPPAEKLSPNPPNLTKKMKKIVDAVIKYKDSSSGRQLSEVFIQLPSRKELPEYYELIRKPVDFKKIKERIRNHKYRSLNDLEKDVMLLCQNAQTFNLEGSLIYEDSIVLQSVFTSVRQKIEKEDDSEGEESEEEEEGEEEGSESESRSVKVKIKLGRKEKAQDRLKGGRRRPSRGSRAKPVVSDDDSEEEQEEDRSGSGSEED
T2 sequence (Q96SW2 whole entry): as the sequence (Q96SW2 whole entry) above

[4] = biological target: T2, Protein cereblon/SWI/SNF-related matrix-associated actin-dependent regulator of chromatin subfamily A member 4; experiment: PROTAC activity at CRBN/SMARCA4 in human NCI-H1792 cells harboring wild type SMARCA4 assessed as induction of SMARCA4 degradation incubated for 48 hrs by immunoblot analysis; assay type: cell-based; method in brief: as §1
[5] = biological target: T1, Protein cereblon/SWI/SNF-related matrix-associated actin-dependent regulator of chromatin subfamily A member 2; experiment: PROTAC activity at CRBN/SMARCA2 in human NCI-H1792 cells harboring wild type SMARCA4 assessed as induction of SMARCA2 degradation incubated up to 96 hrs by immunoblot analysis; assay type: cell-based
[6] = biological target: T1, Protein cereblon/SWI/SNF-related matrix-associated actin-dependent regulator of chromatin subfamily A member 2; experiment: PROTAC activity at CRBN/SMARCA2 in human H322 cells harboring mutated SMARCA4 assessed as induction of SMARCA2 degradation incubated for 48 hrs by immunoblot analysis; assay type: cell-based
Method in brief: (§2)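 SMARCA4-mutant H322, HCC515, H2030 and H2126 cells were treated as indicated. SMARCA2 was immunoblotted in RIPA lysates and quantified after normalisation to β-actin. Expression is given relative to DMSO-treated cells, and Dmax was derived by nonlinear regression.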
Target sequence in this assay (P51531 whole entry, looked up, change not shown): as the sequence (P51531 whole entry) above
Target sequence in this assay (Q96SW2 whole entry, looked up, change not shown): as the sequence (Q96SW2 whole entry) above

[7] = biological target: T1, Protein cereblon/SWI/SNF-related matrix-associated actin-dependent regulator of chromatin subfamily A member 2; experiment: PROTAC activity at CRBN/SMARCA2 in human HCC515 cells harboring mutated SMARCA4 assessed as induction of SMARCA2 degradation incubated for 48 hrs by immunoblot analysis; assay type: cell-based; method in brief: as §2
Target sequence in this assay (P51531 whole entry, looked up, change not shown): as the sequence (P51531 whole entry) above
Target sequence in this assay (Q96SW2 whole entry, looked up, change not shown): as the sequence (Q96SW2 whole entry) above

[8] = biological target: T1, Protein cereblon/SWI/SNF-related matrix-associated actin-dependent regulator of chromatin subfamily A member 2; experiment: PROTAC activity at CRBN/SMARCA2 in human NCI-H2030 cells harboring mutated SMARCA4 assessed as induction of SMARCA2 degradation incubated for 48 hrs by immunoblot analysis; assay type: cell-based; method in brief: as §2
Target sequence in this assay (P51531 whole entry, looked up, change not shown): as the sequence (P51531 whole entry) above
Target sequence in this assay (Q96SW2 whole entry, looked up, change not shown): as the sequence (Q96SW2 whole entry) above

[9] = biological target: T1, Protein cereblon/SWI/SNF-related matrix-associated actin-dependent regulator of chromatin subfamily A member 2; experiment: PROTAC activity at CRBN/SMARCA2 in human NCI-H2126 cells harboring mutated SMARCA4 assessed as induction of SMARCA2 degradation incubated for 48 hrs by immunoblot analysis; assay type: cell-based; method in brief: as §2
Target sequence in this assay (P51531 whole entry, looked up, change not shown): as the sequence (P51531 whole entry) above
Target sequence in this assay (Q96SW2 whole entry, looked up, change not shown): as the sequence (Q96SW2 whole entry) above

[10] = (§3) Inhibition of colony formation in human NCI-H2122 cells harboring wild type SMARCA4 incubated for 9 to 14 days by crystal violet staining based assay; assay type: functional, cell-based
Method in brief: (§4)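 Single cells, 0.5–2 × 10^3 per well in 6-well plates, in RPMI with 10% FBS. Grown 9–14 days in drug-containing medium, refreshed every fifth day. Fixed in 10% formalin, stained with 0.01% crystal violet. Total colony area quantified and expressed relative to DMSO. n = 3 biological replicates. IC50 ratio is wild-type over mutant.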

NCI-H2122 = experiment: as §3; assay type: functional, cell-based; details: dose 0.001-10 µM, time 9-14 day; method in brief: as §4
[11] = (§5) Inhibition of colony formation in human HCC44 cells harboring wild type SMARCA4 incubated for 9 to 14 days by crystal violet staining based assay; assay type: functional, cell-based; method in brief: as §4
HCC44 = experiment: as §5; assay type: functional, cell-based; details: dose 0.001-10 µM, time 9-14 day; method in brief: as §4
[12] = (§6) Inhibition of colony formation in human NCI-H1568 cells harboring SMARCA4 mutant incubated for 9 to 14 days by crystal violet staining based assay; assay type: functional, cell-based; method in brief: as §4
NCI-H1568 = experiment: as §6; assay type: functional, cell-based; details: dose 0.001-10 µM, time 9-14 day; method in brief: as §4
NCI-H1693 = experiment: Inhibition of colony formation in human NCI-H1693 cells harboring SMARCA4 mutant incubated for 9 to 14 days by crystal violet staining based assay; assay type: functional, cell-based; details: for inhibition: dose 0.001-10 µM, time 9-14 day; method in brief: as §4
[13] = Metabolic stability in mouse liver microsomes assessed as compound remaining by measuring fold change in absence of NADPH measured after 60 mins by LC-MS/MS analysis; assay type: ADME, Microsome; details: 1 h
Method in brief: (§7)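 Microsomes at 0.5 mg protein/mL preincubated with compound for 10 min at 37 °C. The NCF60 control received 100 mM potassium phosphate buffer in place of the NADPH regenerating system and was incubated 1 h at 37 °C. Quenched with cold acetonitrile containing tolbutamide and labetalol internal standards, centrifuged, supernatant analyzed by LC-MS/MS. Fraction remaining reported.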

[14] = Metabolic stability in human liver microsomes assessed as compound remaining by measuring fold change in absence of NADPH measured after 60 mins by LC-MS/MS analysis; assay type: ADME, Microsome; details: 1 h; method in brief: as §7
[15] = AUC (0 to last) in male CD-1 (ICR) mouse at 25 mg/kg, ip measured up to 24 hrs by LC-MS/MS analysis; assay type: ADME, organism-based; details: in vivo
Method in brief: (§8)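 Single 25 mg/kg dose. IP vehicle was 5% DMSO/5% solutol/90% water at 1.25 mg/mL, final pH 4.39, clear solution. Oral vehicle was 0.5% methylcellulose/0.2% Tween 80 in water, opaque suspension. Plasma sampled at 0.25, 0.5, 1, 2, 4, 8 and 24 h. Plasma protein-precipitated with internal standard in acetonitrile, then LC-MS/MS. n = 3 mice per time point, mean.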

[16] = Cmax in male CD-1 (ICR) mouse at 25 mg/kg, po measured up to 24 hrs by LC-MS/MS analysis; assay type: ADME, organism-based; details: in vivo; method in brief: as §8
[17] = Cmax in male CD-1 (ICR) mouse at 25 mg/kg, ip measured up to 24 hrs by LC-MS/MS analysis; assay type: ADME, organism-based; details: in vivo; method in brief: as §8
[18] = Half life in male CD-1 (ICR) mouse at 25 mg/kg, ip measured up to 24 hrs by LC-MS/MS analysis; assay type: ADME, organism-based; details: in vivo; method in brief: as §8
[19] = AUC (0 to last) in male CD-1 (ICR) mouse at 25 mg/kg, po measured up to 24 hrs by LC-MS/MS analysis; assay type: ADME, organism-based; details: in vivo; method in brief: as §8
[20] = AUC (0 to infinity) in male CD-1 (ICR) mouse at 25 mg/kg, ip measured up to 24 hrs by LC-MS/MS analysis; assay type: ADME, organism-based; details: in vivo; method in brief: as §8
[21] = In vivo PROTAC activity at CRBN I391V mutant/SMARCA2 in mouse assessed as SMARCA2 degradation in spleen at 80 mg/kg, po administered once daily for 3 days and measured at 24 hrs post last dose by Western blotting analysis relative to control; assay type: functional; details: time 3 day
Method in brief: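 CrbnI391V mice given 10, 20, 40 or 80 mg/kg or vehicle orally once daily for 3 days. Euthanised 24 h after the last dose. Spleen SMARCA2 measured by Western blot with actin as loading control, relative to vehicle. Plasma drug level measured at the same time.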

Nc1nnc(-c2ccccc2O)cc1N1CCN(Cc2ccc(N3CCN(CCOc4cccc5c4C(=O)N(C4CCC(=O)NC4=O)C5=O)CC3)c(F)c2)CC1 (stereo unspecified)
DC50 [1]: 0.0081 µM | DC50 [2]: 0.016 µM | DC50 [3]: 0.019 µM | DC50 [4]: 0.149 µM | Activity [5]: Active; More Potent And Fastest Degradation Observed | DC50 [6]: 0.001 µM | DC50 [7]: 0.0012 µM | DC50 [8]: 0.0103 µM | DC50 [9]: 0.0016 µM | IC50 ([10]; Homo sapiens, NCI-H2122, read-out: IC50): 9.1 µM | inhibition (NCI-H2122): Dose-dependent-effect | IC50 [11]: 9.1 µM | inhibition (HCC44): Dose-dependent-effect | IC50 [12]: 0.011 µM | inhibition (NCI-H1568): Dose-dependent-effect | IC50 (NCI-H1693): 0.011 µM | inhibition (NCI-H1693): Dose-dependent-effect | fold change (FC) [13]: 0.368 | fold change (FC) [14]: 0.501 | AUClast [15]: 19.3653 µg·h/mL | Cmax [16]: 0.587 µg/mL | Cmax [17]: 2.0397 µg/mL | t1/2 [18]: 13 h | AUClast [19]: 4.743 µg·h/mL | AUC [20]: 27.1083 µg·h/mL

Nc1nnc(-c2ccccc2O)cc1N1CCN(Cc2ccc(N3CCC(CN4CCN(c5ccc6c(c5)C(=O)N(C5CCC(=O)NC5=O)C6=O)CC4)CC3)c(F)c2)CC1 (stereo unspecified)
DC50 [1]: 0.069 µM | DC50 [2]: 0.06 µM | DC50 [3]: 0.135 µM | DC50 [4]: 0.381 µM | Activity [5]: Active | DC50 [6]: 0.0064 µM | DC50 [7]: 0.0106 µM | DC50 [8]: 0.0127 µM | DC50 [9]: 0.0012 µM | IC50 ([10]; dose 0.001-10 µM, time 9-14 day): 10 µM | inhibition (NCI-H2122): Dose-dependent-effect | IC50 [11]: 10 µM | inhibition (HCC44): Dose-dependent-effect | IC50 [12]: 0.078 µM | inhibition (NCI-H1568): Dose-dependent-effect | IC50 (NCI-H1693): 0.078 µM | inhibition (NCI-H1693): Dose-dependent-effect | fold change (FC) [13]: 0.935 | fold change (FC) [14]: 0.33 | AUClast [15]: 23.2137 µg·h/mL | Cmax [16]: 0.6493 µg/mL | Cmax [17]: 1.7563 µg/mL | t1/2 [18]: 44.8 h | AUClast [19]: 12.0793 µg·h/mL | AUC [20]: 68.813 µg·h/mL | Activity [21]: 81%
